According to ChEMBL document CHEMBL3351394 (J Med Chem, 2014):
Converted amounts (≈) assume the structure as drawn.

Legend:
[1] = target: T1, Bile acid receptor (Homo sapiens) (UniProt Q96RI1); assay: Agonist activity at FXR in human HepG2 cells assessed as induction of CYP7A1 mrNA expression at 0.3 uM by quantitative PCR method; assay type: cell-based
T1 sequence (whole entry): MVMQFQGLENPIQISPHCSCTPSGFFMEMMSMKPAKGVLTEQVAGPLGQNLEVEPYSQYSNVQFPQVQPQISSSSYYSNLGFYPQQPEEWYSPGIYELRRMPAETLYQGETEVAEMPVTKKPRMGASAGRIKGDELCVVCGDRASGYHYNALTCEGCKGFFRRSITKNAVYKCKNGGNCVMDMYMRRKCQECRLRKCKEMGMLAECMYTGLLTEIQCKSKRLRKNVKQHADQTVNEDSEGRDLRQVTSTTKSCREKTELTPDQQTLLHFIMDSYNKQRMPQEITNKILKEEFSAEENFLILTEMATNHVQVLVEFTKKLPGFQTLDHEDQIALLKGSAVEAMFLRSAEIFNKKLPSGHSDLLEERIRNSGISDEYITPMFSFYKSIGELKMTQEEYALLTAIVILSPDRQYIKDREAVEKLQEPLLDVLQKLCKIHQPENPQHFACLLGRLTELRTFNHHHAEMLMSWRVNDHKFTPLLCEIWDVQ
Summary of the method: (§1)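 HepG2 cells were seeded at 2 × 10⁶ per well. After 24 h they were switched to MEM with 1% charcoal-stripped FCS, and 24 h later dosed with compound (0.1, 0.3, 1, 3, 10 μM; 0.1% DMSO final) for 24 h. Total RNA was reverse transcribed and analysed by qPCR, GAPDH-normalized, ΔΔCt method. Samples were run in duplicate in ≥4 independent experiments.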

[2] = target: T1, Bile acid receptor (Homo sapiens); assay: Agonist activity at FXR in human HepG2 cells assessed as induction of SHP mrNA expression at 3 uM by quantitative PCR method; assay type: cell-based; summary of the method: as §1
[3] = target: T1, Bile acid receptor (Homo sapiens); assay: Agonist activity at FXR in human HepG2 cells assessed as induction of SHP mrNA expression at 10 uM by quantitative PCR method; assay type: cell-based; summary of the method: as §1
[4] = target: T1, Bile acid receptor (Homo sapiens); assay: Agonist activity at FXR in human HepG2 cells assessed as induction of SHP mrNA expression at 0.3 uM by quantitative PCR method; assay type: cell-based; summary of the method: as §1
[5] = Aqueous solubility of the compound; assay type: physicochemical; details: water (aqueous)
[6] = target: T2, Peroxisome proliferator-activated receptor gamma (Homo sapiens, UniProt P37231); assay: (§2) Activity at GAL4-tagged PPARgamma (unknown origin) expressed in COS7 cells assessed as receptor transactivation by luciferase reporter gene assay; assay type: cell-based, COS-7
T2 sequence (P37231 whole entry): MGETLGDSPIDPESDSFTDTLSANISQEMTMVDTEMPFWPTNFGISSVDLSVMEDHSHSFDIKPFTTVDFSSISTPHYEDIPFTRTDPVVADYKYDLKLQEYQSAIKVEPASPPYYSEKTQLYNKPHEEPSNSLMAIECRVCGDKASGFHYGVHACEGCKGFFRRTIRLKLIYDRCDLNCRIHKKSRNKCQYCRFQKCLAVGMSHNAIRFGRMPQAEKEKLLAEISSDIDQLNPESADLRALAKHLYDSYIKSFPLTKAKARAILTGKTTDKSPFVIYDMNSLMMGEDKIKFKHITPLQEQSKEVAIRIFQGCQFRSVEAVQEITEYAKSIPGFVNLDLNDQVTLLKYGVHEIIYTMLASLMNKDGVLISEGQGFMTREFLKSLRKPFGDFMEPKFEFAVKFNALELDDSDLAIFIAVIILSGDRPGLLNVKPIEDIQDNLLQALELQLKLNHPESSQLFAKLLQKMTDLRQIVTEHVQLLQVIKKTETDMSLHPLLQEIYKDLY
Summary of the method: (§3)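 Each PPAR subtype was tested as a Gal4 fusion carrying the human hinge region and LBD (cDNA from human monocytes) in transiently transfected COS-7 cells (Lipofectamine LTX), with a pFR-Luc reporter and pRL-SV40 for normalization. Compound in 0.1% DMSO was added 5 h post-transfection and incubated overnight. Firefly/renilla RLU was scaled to 1 μM GW7647 (α), L165,041 (δ) or pioglitazone (γ).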

[7] = target: T3, Peroxisome proliferator-activated receptor gamma (Homo sapiens) (UniProt P37231); assay: as §2; assay type: cell-based; details: COS-7; summary of the method: as §3
T3 sequence (whole entry): T2 sequence (P37231 whole entry)

[8] = target: T1, Bile acid receptor (Homo sapiens); assay: Agonist activity at FXR in human HepG2 cells assessed as induction of OSTalpha mrNA expression at 1 uM by quantitative PCR method; assay type: cell-based; summary of the method: as §1
[9] = target: T1, Bile acid receptor (Homo sapiens); assay: Agonist activity at FXR in human HepG2 cells assessed as induction of SHP mrNA expression at 0.1 uM by quantitative PCR method; assay type: cell-based; summary of the method: as §1
[10] = target: T4, G-protein coupled bile acid receptor 1 (Homo sapiens, UniProt Q8TDU6); assay: Activity at TGR5 in human NCI-H716 cells assessed as effect on intracellular cAMP accumulation incubated for 60 mins by HTR-FRET assay; assay type: functional, cell-based
T4 sequence (Q8TDU6 whole entry): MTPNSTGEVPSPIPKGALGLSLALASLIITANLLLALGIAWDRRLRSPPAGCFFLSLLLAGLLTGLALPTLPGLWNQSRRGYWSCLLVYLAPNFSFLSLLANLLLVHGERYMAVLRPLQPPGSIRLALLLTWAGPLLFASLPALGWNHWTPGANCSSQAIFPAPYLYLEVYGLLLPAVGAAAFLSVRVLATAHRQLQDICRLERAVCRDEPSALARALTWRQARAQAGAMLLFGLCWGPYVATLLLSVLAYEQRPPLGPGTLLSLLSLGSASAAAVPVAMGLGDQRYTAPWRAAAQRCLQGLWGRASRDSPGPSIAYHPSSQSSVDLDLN
Summary of the method: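 NCI-H716 cells on Matrigel-coated plates were stimulated 24 h after plating with increasing compound concentrations for 60 min at 37 °C in OptiMEM containing 1 mM IBMX. Intracellular cAMP was read by HTRF (Lance kit).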

Homo sapiens = organism: Homo sapiens; assay: Selectivity index, ratio of EC50 for GAL4-tagged PPARalpha (unknown origin) to EC50 for human FXR
[11] = target: T1, Bile acid receptor (Homo sapiens); assay: Agonist activity at FXR in human HepG2 cells assessed as induction of BSEP mrNA expression at 0.1 uM by quantitative PCR method; assay type: cell-based; summary of the method: as §1
[12] = target: T5, Peroxisome proliferator-activated receptor alpha (Homo sapiens, UniProt Q07869); assay: Activity at GAL4-tagged PPARalpha (unknown origin) expressed in COS7 cells assessed as receptor transactivation by luciferase reporter gene assay; assay type: cell-based, COS-7; summary of the method: as §3
T5 sequence (Q07869 whole entry): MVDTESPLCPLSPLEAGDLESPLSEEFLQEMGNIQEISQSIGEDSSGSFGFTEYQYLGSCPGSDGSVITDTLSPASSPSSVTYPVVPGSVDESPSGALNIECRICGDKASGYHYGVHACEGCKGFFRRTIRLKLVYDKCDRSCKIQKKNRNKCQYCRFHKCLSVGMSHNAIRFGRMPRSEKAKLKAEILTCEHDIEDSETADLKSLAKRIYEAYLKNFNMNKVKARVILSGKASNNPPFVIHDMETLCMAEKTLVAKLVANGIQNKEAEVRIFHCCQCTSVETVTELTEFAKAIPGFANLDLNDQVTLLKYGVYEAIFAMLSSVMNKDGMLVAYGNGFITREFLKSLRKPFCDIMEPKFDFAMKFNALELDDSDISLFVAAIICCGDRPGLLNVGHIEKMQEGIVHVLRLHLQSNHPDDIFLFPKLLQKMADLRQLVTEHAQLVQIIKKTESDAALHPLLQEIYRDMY

COc1ccc(C(=O)Nc2cccc(C(=O)O)c2)c(NC(=O)c2ccc(C(C)(C)C)cc2)c1
Activity [1]: 59% | Activity [2]: 185% | Activity [3]: 214% | Activity [4]: 247% | solubility [5]: 2.6 µg/mL (≈ 5.82 µM) | EC50 [6]: 2.99 µM | Emax [7]: 81% | Activity [8]: 140% | Activity [9]: 239% | EC50 [10]: 30 µM | Ratio EC50 (Homo sapiens): > 1000 | Activity [11]: 294% | EC50 [12]: > 10 µM
